Reference: ChEMBL document CHEMBL4371064, “Erythrofordins D and E, two new cassaine-type diterpenes from Erythrophleum suaveolens” (2019)

Tests used:
Format in all cases: functional
Malme-3M = assay: Growth inhibition of human MALME-3M cells incubated for 48 hrs by sulforhodamine B assay
In short: (§1)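 Run in the NCI-60 human tumour cell line panel with dose-response testing. GI50 was determined for each cell line from its dose-response data.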

M14 = assay: Growth inhibition of human M14 cells incubated for 48 hrs by sulforhodamine B assay; details: M14, 48 h; in short: as §1
SF-295 = assay: Growth inhibition of human SF295 cells incubated for 48 hrs by sulforhodamine B assay; details: SF-295, 48 h; in short: as §1
OVCAR-3 = assay: Growth inhibition of human OVCAR3 cells incubated for 48 hrs by sulforhodamine B assay; details: OVCAR-3, 48 h; in short: as §1
SF-268 = assay: Growth inhibition of human SF268 cells incubated for 48 hrs by sulforhodamine B assay; details: SF-268, 48 h; in short: as §1
A549 = assay: Growth inhibition of human A549/ATCC cells incubated for 48 hrs by sulforhodamine B assay; details: A549, 48 h; in short: as §1
SNB-75 = assay: Growth inhibition of human SNB75 cells incubated for 48 hrs by sulforhodamine B assay; details: SNB-75, 48 h; in short: as §1
CAKI-1 = assay: Growth inhibition of human Caki1 cells incubated for 48 hrs by sulforhodamine B assay; details: CAKI-1, 48 h; in short: as §1
COLO 205 = assay: Growth inhibition of human COLO205 cells incubated for 48 hrs by sulforhodamine B assay; details: COLO 205, 48 h; in short: as §1
NCI-H226 = assay: Growth inhibition of human NCI-H226 cells incubated for 48 hrs by sulforhodamine B assay; details: NCI-H226, 48 h; in short: as §1
BT-549 = assay: Growth inhibition of human BT549 cells incubated for 48 hrs by sulforhodamine B assay; details: BT-549, 48 h; in short: as §1
MCF7 = assay: Growth inhibition of human MCF7 cells incubated for 48 hrs by sulforhodamine B assay; details: MCF7, 48 h; in short: as §1
MOLT-4 = assay: Growth inhibition of human MOLT4 cells incubated for 48 hrs by sulforhodamine B assay; details: MOLT-4, 48 h; in short: as §1
SF-539 = assay: Growth inhibition of human SF539 cells incubated for 48 hrs by sulforhodamine B assay; details: SF-539, 48 h; in short: as §1
NCI-H322M = assay: Growth inhibition of human NCI-H322M cells incubated for 48 hrs by sulforhodamine B assay; in short: as §1
EKVX = assay: Growth inhibition of human EKVX cells incubated for 48 hrs by sulforhodamine B assay; in short: as §1
SK-MEL-2 = assay: Growth inhibition of human SK-MEL-2 cells incubated for 48 hrs by sulforhodamine B assay; details: SK-MEL-2, 48 h; in short: as §1
HCT-116 = assay: Growth inhibition of human HCT116 cells incubated for 48 hrs by sulforhodamine B assay; details: HCT-116, 48 h; in short: as §1
NCI-H23 = assay: Growth inhibition of human NCI-H23 cells incubated for 48 hrs by sulforhodamine B assay; details: NCI-H23, 48 h; in short: as §1
HOP-92 = assay: Growth inhibition of human HOP92 cells incubated for 48 hrs by sulforhodamine B assay; details: HOP-92, 48 h; in short: as §1
OVCAR-5 = assay: Growth inhibition of human OVCAR5 cells incubated for 48 hrs by sulforhodamine B assay; details: OVCAR-5, 48 h; in short: as §1
SW-620 = assay: Growth inhibition of human SW620 cells incubated for 48 hrs by sulforhodamine B assay; details: SW-620, 48 h
In short: (§2)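 Tested in the NCI 60-human-tumour-cell-line screen using the five-dose format. GI₅₀ was derived from each cell line's dose-response. TGI and LC₅₀ were derived from the same dose-response data.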

HL-60(TB) = assay: Growth inhibition of human HL-60(TB) cells incubated for 48 hrs by sulforhodamine B assay; details: HL-60, 48 h
In short: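 Run within the NCI-60 human tumour cell line panel as a dose-response screen. For each cell line the readouts are GI50, TGI and LC50. Per-line log values also feed a mean-graph analysis, in which the arithmetic mean of the log values across all lines is subtracted from each line's log value.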

SK-OV-3 = assay: Growth inhibition of human SKOV3 cells incubated for 48 hrs by sulforhodamine B assay; details: SK-OV-3, 48 h; in short: as §1
Hs-578T = assay: Growth inhibition of human Hs578T cells incubated for 48 hrs by sulforhodamine B assay; in short: as §1
NCI/ADR-RES = assay: Growth inhibition of human NCI/ADR-RES cells incubated for 48 hrs by sulforhodamine B assay; in short: as §1
LOX IMVI = assay: Growth inhibition of human LOXIMVI cells incubated for 48 hrs by sulforhodamine B assay; in short: as §1
HCT-15 = assay: Growth inhibition of human HCT15 cells incubated for 48 hrs by sulforhodamine B assay; details: HCT-15, 48 h; in short: as §1
HT-29 = assay: Growth inhibition of human HT-29 cells incubated for 48 hrs by sulforhodamine B assay; details: HT-29, 48 h; in short: as §1
U-251 = assay: Growth inhibition of human U251 cells incubated for 48 hrs by sulforhodamine B assay; details: U-251, 48 h; in short: as §2
[1] = read-out: pLC50 (the source's name) (converted)

How did the GI50 (Malme-3M) turn out when COC(=O)/C=C1\CC[C@H]2[C@@H](CC(=O)[C@H]3C(C)(C)C(=O)CC[C@]23C)[C@H]1C was run?
Its GI50 is 724 nM.

And the LC50 (Malme-3M)?
The LC50 was 6920 nM.

And the TGI (Malme-3M; read-out: pTGI (converted))?
The TGI was 1660 nM.

What about the GI50 (M14) of the same molecule?
The GI50 was 1150 nM.

What about the LC50 (M14) of the same molecule?
The LC50 was 20000 nM.

What about the TGI (M14; read-out: pTGI (converted)) of the same molecule?
Its TGI is 4270 nM.

What about the GI50 (SF-295) of the same molecule?
The GI50 was 741 nM.

And the LC50 (SF-295)?
The LC50 was 6030 nM.

What about the TGI (SF-295; read-out: pTGI (converted)) of the same molecule?
The TGI was 1740 nM.

And the GI50 (OVCAR-3)?
The GI50 was 661 nM.

What about the LC50 (OVCAR-3) of the same molecule?
The LC50 was 2510 nM.

And the TGI (OVCAR-3; read-out: pTGI (converted))?
Its TGI is 1290 nM.

What about the GI50 (SF-268) of the same molecule?
Its GI50 is 331 nM.

And the LC50 (SF-268)?
Its LC50 is 1910 nM.

And the TGI (SF-268; read-out: pTGI (converted))?
Its TGI is 813 nM.

And the GI50 (A549)?
The GI50 was 427 nM.

And the LC50 (A549)?
Its LC50 is 1820 nM.

And the TGI (A549; read-out: pTGI (converted))?
The TGI was 891 nM.

And the GI50 (SNB-75)?
The GI50 was 550 nM.

What about the LC50 (concentration killing 50% of cells) (SNB-75) of the same molecule?
The LC50 (concentration killing 50% of cells) was 2630 nM.

And the TGI (SNB-75; read-out: pTGI (converted))?
The TGI was 1200 nM.

What about the GI50 (CAKI-1) of the same molecule?
Its GI50 is 661 nM.

What about the LC50 (CAKI-1) of the same molecule?
The LC50 was 2950 nM.

What about the TGI (CAKI-1; read-out: pTGI (converted)) of the same molecule?
Its TGI is 1380 nM.

What about the GI50 (COLO 205) of the same molecule?
The GI50 was 1230 nM.

And the LC50 (COLO 205)?
The LC50 was > 34700 nM.

What about the TGI (COLO 205; read-out: pTGI (converted)) of the same molecule?
The TGI was 5370 nM.

And the GI50 (NCI-H226)?
The GI50 was 617 nM.

What about the LC50 (NCI-H226) of the same molecule?
Its LC50 is 2630 nM.

And the TGI (NCI-H226; read-out: pTGI (converted))?
Its TGI is 1290 nM.

What about the GI50 (BT-549) of the same molecule?
Its GI50 is 676 nM.

And the LC50 (BT-549)?
Its LC50 is 5130 nM.

What about the TGI (BT-549; read-out: pTGI (converted)) of the same molecule?
Its TGI is 1660 nM.

What about the GI50 (MCF7) of the same molecule?
The GI50 was 955 nM.

What about the CC50 (MCF7; [1]) of the same molecule?
The CC50 was > 34700 nM.

And the TGI (MCF7; read-out: pTGI)?
Its TGI is > 34700 nM.

What about the GI50 (MOLT-4) of the same molecule?
Its GI50 is 195 nM.

What about the LC50 (MOLT-4) of the same molecule?
The LC50 was > 34700 nM.

And the TGI (MOLT-4; read-out: pTGI (converted))?
Its TGI is 1150 nM.

What about the GI50 (SF-539) of the same molecule?
Its GI50 is 575 nM.

And the LC50 (SF-539)?
The LC50 was 2090 nM.

What about the TGI (SF-539; read-out: pTGI (converted)) of the same molecule?
The TGI was 1100 nM.

And the GI50 (NCI-H322M)?
Its GI50 is 813 nM.

What about the LC50 (NCI-H322M) of the same molecule?
Its LC50 is 27500 nM.

What about the TGI (NCI-H322M; read-out: pTGI (converted)) of the same molecule?
The TGI was 2510 nM.

And the GI50 (EKVX)?
Its GI50 is 407 nM.

What about the LC50 (EKVX) of the same molecule?
Its LC50 is 1910 nM.

What about the TGI (EKVX; read-out: pTGI (converted)) of the same molecule?
The TGI was 871 nM.

What about the GI50 (SK-MEL-2) of the same molecule?
Its GI50 is 1050 nM.

What about the LC50 (concentration killing 50% of cells) (SK-MEL-2) of the same molecule?
Its LC50 (concentration killing 50% of cells) is > 34700 nM.

And the TGI (SK-MEL-2; read-out: pTGI (converted))?
The TGI was 4470 nM.

And the GI50 (HCT-116)?
The GI50 was 646 nM.

And the LC50 (HCT-116)?
The LC50 was 2880 nM.

And the TGI (HCT-116; read-out: pTGI (converted))?
Its TGI is 1380 nM.

What about the GI50 (NCI-H23) of the same molecule?
Its GI50 is 661 nM.

What about the LC50 (NCI-H23) of the same molecule?
Its LC50 is > 34700 nM.

What about the TGI (NCI-H23; read-out: pTGI (converted)) of the same molecule?
Its TGI is 1780 nM.

And the GI50 (HOP-92)?
The GI50 was 1000 nM.

What about the LC50 (HOP-92) of the same molecule?
Its LC50 is > 34700 nM.

And the TGI (HOP-92; read-out: pTGI (converted))?
The TGI was 3470 nM.

What about the GI50 (OVCAR-5) of the same molecule?
Its GI50 is 776 nM.

What about the LC50 (OVCAR-5) of the same molecule?
The LC50 was 21400 nM.

And the TGI (OVCAR-5; read-out: pTGI (converted))?
The TGI was 2340 nM.

And the GI50 (SW-620)?
The GI50 was 708 nM.

What about the LC50 (SW-620) of the same molecule?
The LC50 was 9120 nM.

And the TGI (SW-620; read-out: pTGI (converted))?
The TGI was 1700 nM.

And the GI50 (HL-60(TB))?
The GI50 was 977 nM.

What about the LC50 (HL-60(TB)) of the same molecule?
The LC50 was > 34700 nM.

And the TGI (HL-60(TB); read-out: pTGI (converted))?
Its TGI is 2750 nM.

And the GI50 (SK-OV-3)?
The GI50 was 1020 nM.

And the LC50 (SK-OV-3)?
Its LC50 is > 34700 nM.

And the TGI (SK-OV-3; read-out: pTGI (converted))?
The TGI was 3160 nM.

What about the GI50 (Hs-578T) of the same molecule?
Its GI50 is 417 nM.

What about the LC50 (Hs-578T) of the same molecule?
The LC50 was > 34700 nM.

What about the TGI (Hs-578T; read-out: pTGI (converted)) of the same molecule?
Its TGI is 1660 nM.

And the GI50 (NCI/ADR-RES)?
The GI50 was 741 nM.

What about the CC50 (NCI/ADR-RES; [1]) of the same molecule?
Its CC50 is > 34700 nM.

What about the TGI (NCI/ADR-RES; read-out: pTGI (converted)) of the same molecule?
The TGI was 1910 nM.

What about the GI50 (LOX IMVI) of the same molecule?
The GI50 was 692 nM.

What about the LC50 (LOX IMVI) of the same molecule?
Its LC50 is 5250 nM.

What about the TGI (LOX IMVI; read-out: pTGI (converted)) of the same molecule?
The TGI was 1660 nM.

What about the GI50 (HCT-15) of the same molecule?
Its GI50 is 692 nM.

What about the LC50 (HCT-15) of the same molecule?
The LC50 was 3310 nM.

And the TGI (HCT-15; read-out: pTGI (converted))?
The TGI was 1510 nM.

And the GI50 (HT-29)?
Its GI50 is 955 nM.

And the CC50 (HT-29; [1])?
Its CC50 is 12900 nM.

And the TGI (HT-29; read-out: pTGI (converted))?
The TGI was 2450 nM.

What about the GI50 (U-251) of the same molecule?
Its GI50 is 646 nM.

And the LC50 (U-251)?
Its LC50 is 2630 nM.

What about the TGI (U-251; read-out: pTGI (converted)) of the same molecule?
The TGI was 1320 nM.
